Assay results gathered from unrelated publications.
Each line is one published result; the experiments were not run side by side.
Target: Dual serine/threonine and tyrosine protein kinase (DSTYK, Homo sapiens, UniProt Q6XUX3)
One construct used (Q6XUX3 1-929): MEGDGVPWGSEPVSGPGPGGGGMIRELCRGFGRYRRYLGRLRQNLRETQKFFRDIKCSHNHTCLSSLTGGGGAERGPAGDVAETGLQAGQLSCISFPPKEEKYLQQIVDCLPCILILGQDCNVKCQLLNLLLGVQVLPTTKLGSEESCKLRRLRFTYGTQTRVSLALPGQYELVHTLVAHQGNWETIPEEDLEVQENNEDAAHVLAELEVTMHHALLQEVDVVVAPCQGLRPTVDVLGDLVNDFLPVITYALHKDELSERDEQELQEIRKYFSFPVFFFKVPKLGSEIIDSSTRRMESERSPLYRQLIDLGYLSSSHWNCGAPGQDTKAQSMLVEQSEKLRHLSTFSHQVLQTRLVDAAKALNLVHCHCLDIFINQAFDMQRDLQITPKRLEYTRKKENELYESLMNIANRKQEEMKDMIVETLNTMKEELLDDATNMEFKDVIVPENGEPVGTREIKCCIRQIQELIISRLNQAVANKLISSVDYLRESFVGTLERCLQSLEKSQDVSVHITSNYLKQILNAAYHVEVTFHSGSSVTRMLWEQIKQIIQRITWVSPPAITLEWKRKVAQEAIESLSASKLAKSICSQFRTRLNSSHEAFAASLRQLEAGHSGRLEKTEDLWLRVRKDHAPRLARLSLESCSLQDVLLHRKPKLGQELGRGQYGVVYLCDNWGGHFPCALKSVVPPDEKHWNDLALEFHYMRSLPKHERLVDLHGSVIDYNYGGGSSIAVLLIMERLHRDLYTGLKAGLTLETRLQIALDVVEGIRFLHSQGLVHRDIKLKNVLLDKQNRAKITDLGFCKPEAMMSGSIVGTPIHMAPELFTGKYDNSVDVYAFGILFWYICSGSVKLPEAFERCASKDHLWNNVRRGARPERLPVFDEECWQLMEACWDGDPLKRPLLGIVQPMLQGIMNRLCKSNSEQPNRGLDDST

| SMILES | observed | technique | concentration | remaining binding |
| --- | --- | --- | --- | --- |
| COc1ccnn2ncc(-c3ccnc(N(C)C)n3)c12 | binding | – | 1 µM | 100% |
| CNC(=O)c1ccc(Nc2ncc(C(F)(F)F)c(NCc3nccnc3N(C)S(C)(=O)=O)n2)cc1 | cell-free assay | competition with immobilised ligand | 0.1 µM | 87% |
| O=C(c1ccc(Nc2ncc(Cl)c(-c3cc4ccccc4s3)n2)cc1)N1CCC(N2CCCC2)CC1 | binding | competition with immobilised ligand | 1 µM | 32% |
| COc1cnc(Nc2cccc(S(N)(=O)=O)c2)nc1N1CCN(c2ccccc2)CC1 | binding | competition with immobilised ligand | 1 µM | 100% |
| O=C1CCc2cc(Nc3cc(OC4CCOCC4)c([N+](=O)[O-])cc3Cl)ccc2N1 | cell-free assay | competition with immobilised ligand | 1 µM | 90% |
| C[C@@H]1CCN(c2nccc(-c3cnn4ncccc34)n2)C1 | binding | – | 1 µM | 77% |
| O=C(N1CCS(=O)(=O)CC1)N1C[C@H](c2ccc(OC(F)(F)F)cc2)C[C@H](c2nc(C3CC3)no2)C1 | cell-free assay | competition with immobilised ligand | 1 µM | 100% |
| CN(C)c1ncc(F)c(-c2cnn3ncccc23)n1 | binding | – | 1 µM | 69% |
| Nc1ncc2c(n1)-c1c([nH]c3ccc(C#CC4CC4)cc13)CCCC2 | binding | competition with immobilised ligand | 1 µM | 19% |
| O=C(c1ccc(Nc2ncc(Cl)c(-c3ccc(Cl)s3)n2)cc1)N1CCC(N2CCCC2)CC1 | binding | competition with immobilised ligand | 1 µM | 14% |
| O=C(NCC1CCOCC1)c1n[nH]cc1NC(=O)c1c(F)cccc1F | binding | competition with immobilised ligand | 1 µM | 86% |
| C=CC(=O)N1CCC(C(=O)NCC(=O)N2CCN(c3nc(-c4cnc(N)nc4C(F)F)nc(N4CCOCC4)n3)CC2)CC1 | binding | competition with immobilised ligand | 1 µM | 72% |
| O=C(NCc1ncc(C(F)(F)F)cc1Cl)c1ccc2c(c1)C1(CCS(=O)(=O)CC1)[C@@H](C1CC1)N2S(=O)(=O)c1ccc(F)cc1 | cell-free assay | competition with immobilised ligand | 1 µM | 78% |
| CN(C)c1nccc(-c2cnn3ncccc23)n1 | binding | – | 1 µM | 96% |
| O=C(c1ccc(Nc2nccc(-c3cc4ccccc4s3)n2)cc1)N1CCC(N2CCCC2)CC1 | binding | competition with immobilised ligand | 1 µM | 37% |
| CNC(=O)[C@@H]1CC[C@@H](n2c(-c3ccc4cnccc4c3)nc3ccc(C(=O)NCc4cccc(C(N)=O)c4)cc32)C1 | binding | competition with immobilised ligand | 1 µM | 100% |
| CN(C)c1nccc(-c2cnc3ncccn23)n1 | binding | – | 1 µM | 78% |
| CN(C)c1ncnc(-c2ccc3nc(Nc4cc(CN5CCN(C(=O)CC(F)(F)F)CC5)ccn4)[nH]c3c2)c1Cl | cell-free assay | competition with immobilised ligand | 1 µM | 95% |
| N[C@H]1CCN(c2nccc(-c3cnn4ncccc34)n2)C1 | binding | – | 1 µM | 100% |
| CCN1CCN(Cc2ccc(C(=O)Nc3ccc(C)c(Oc4ccc5c(c4)CC(=O)N5)c3)cc2C(F)(F)F)CC1 | binding | competition with immobilised ligand | 1 µM | 100% |
| CCOC(=O)c1cc2cc(-c3cc(C(=O)NCc4ccc(C(=O)O)cc4)nn3C)ccc2[nH]1 | cell-free assay | competition with immobilised ligand | 0.1 µM | 69% |
| CC1CCCN1c1nccc(-c2cnn3ncccc23)n1 (stereo not shown) | binding | – | 1 µM | 100% |
